Source: PubChem BioAssay
Sampled rows, rich in hits. Any-hit rate of the full collection: about 2.8%.
NPY Y2 blocker: NPY-Y2 (human) receptor antagonism; inhibition, % at 2.7 µM; NPY-Y2 expressing cells, antagonist mode; P49146; 140,000 tested, 0.99% active; AID 793
PGE2 EP2 inh: blocks the human prostaglandin E2 receptor EP2; P43116; C6 glioma cells expressing human EP2, cAMP TR-FRET; cells stimulated with saturating PGE2; inhibition, % at 25 µM; 260,000 tested, 0.52% active; AID 1422;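 active = percent inhibition above 40 after rounding to a whole number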;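 also: rat C6 glioma host cells with rolipram phosphodiesterase inhibitor present; the protocol text gives 20 µM as final concentration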
Target sequence (P43116 whole entry, looked up): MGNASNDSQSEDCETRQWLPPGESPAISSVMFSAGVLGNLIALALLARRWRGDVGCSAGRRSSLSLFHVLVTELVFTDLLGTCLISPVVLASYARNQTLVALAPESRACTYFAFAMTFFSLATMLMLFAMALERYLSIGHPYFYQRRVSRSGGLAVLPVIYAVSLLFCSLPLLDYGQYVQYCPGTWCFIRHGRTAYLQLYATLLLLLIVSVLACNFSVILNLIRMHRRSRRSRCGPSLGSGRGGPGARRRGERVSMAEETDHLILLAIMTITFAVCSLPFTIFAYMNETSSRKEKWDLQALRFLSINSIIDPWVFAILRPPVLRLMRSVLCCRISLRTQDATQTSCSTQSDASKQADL
NPY Y1 blocker: antagonists of human neuropeptide Y receptor Y1; P25929; HEK293-CNG Y1 cells, membrane potential fluorescence; NPY at EC95, then isoproterenol; inhibition, % at 3.6 µM; 200,000 tested, 1% active;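 active = inhibition above the campaign mean inhibition of all tested compounds plus 3 SD, cut at about 20% in these data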
Target sequence (P25929 whole entry, looked up): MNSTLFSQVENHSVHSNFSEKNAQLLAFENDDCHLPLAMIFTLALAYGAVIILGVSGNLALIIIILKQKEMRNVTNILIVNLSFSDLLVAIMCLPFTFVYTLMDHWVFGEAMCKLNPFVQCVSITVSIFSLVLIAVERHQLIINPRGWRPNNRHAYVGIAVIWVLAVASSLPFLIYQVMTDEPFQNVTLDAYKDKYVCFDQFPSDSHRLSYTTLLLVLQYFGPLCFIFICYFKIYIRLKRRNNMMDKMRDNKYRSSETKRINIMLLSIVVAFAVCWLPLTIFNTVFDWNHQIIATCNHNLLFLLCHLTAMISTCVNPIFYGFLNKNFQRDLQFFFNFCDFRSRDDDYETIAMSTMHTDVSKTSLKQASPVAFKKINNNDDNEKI
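Test system – HEK293 Y1/CNG channel cell line · Also added – NPY agonist 25 nM, then isoproterenol 1 µM plus Ro 20-1724 25 µM · Compound dosing – one concentration, 3.6 µM, in 0.4% DMSO · Schedule – compound incubation 1 h at room temperature, readout 45 min post-stimulation · Technique – fluorescence, membrane potential probe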
NPY2 pot ag: potentiators or agonists of human neuropeptide Y receptor Y2 | cells expressing NPY-Y2, potentiator/agonist read-out | activation, % at 3.6 µM | 220,000 tested, 0.45% active | P49146; in the data active = activation above about 27%;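 also: cells stimulated with NPY near EC25 plus isoproterenol at EC100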
NPY1 pot ag: potentiators or agonists of human neuropeptide Y receptor Y1 | NPY-Y1 expressing cells, potentiator/agonist activation | P25929 | activation, % at 3.6 µM | 220,000 tested, 0.37% active | AID 1304; in the data active = activation above about 33%, passing the limit was not always enough;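 also: cells stimulated with NPY at EC10 then isoproterenol at EC100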
EP2 mod: EP2 receptor (human) modulation. P43116. EP2-expressing cells, cAMP HTRF FRET, PGE2 co-stimulation. induction, % at 25 µM. 260,000 tested, 0.83% active. AID 940;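 active = compounds whose cAMP rise, as percent of the full-agonist control response, exceeds 60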;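 also: rat C6 glioma line stably carrying human EP2 under a CMV promoter; the protocol text gives 20 µM as final concentration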
NPY-Y1 ant conf: human NPY-Y1 antagonism, confirmation. inhibition, % at 3.6 µM. shares compounds with NPY Y1 blocker. 1,200 tested, 21% active. HEK293-CNG NPY-Y1, membrane potential fluorescence, cAMP; NPY challenge against isoproterenol-raised cAMP; in the data active = inhibition above about 20%
NPY2 antag ctr: counter-screen for NPY-Y1 antagonists: human NPY-Y2 antagonism. HEK293 NPY-Y2 CNG membrane potential fluorescence; cells given NPY, then isoproterenol. 1,200 tested, 28% active. shares compounds with NPY Y1 blocker. AID 1255. inhibition, % at 3.6 µM
Of the large screens only hits and unclear results are named; the others gave an inactive call (follow-up assays come after a bar, where shown). Rule as the data show it, unless noted: active = inhibition above about 17%; inactive = the rest.

Cc1ccc(C)n1-c1ccc(N2CCOCC2)cc1	none
CCCCOc1ccc(CC(=O)NO)cc1	NPY Y1 blocker 38 | NPY-Y1 ant conf inactive | NPY2 antag ctr inactive
O=c1c(C=NCCCN2CCOCC2)c(-c2ccccc2)[nH]n1-c1nc2ccccc2s1	none (no result: NPY Y2 blocker, NPY Y1 blocker, NPY2 pot ag, NPY1 pot ag)
COc1cccc(-c2noc(C3CCCN(S(=O)(=O)c4cccc(Cl)c4C)C3)n2)c1 (configuration not stated)	NPY Y1 blocker 30 | NPY-Y1 ant conf inactive | NPY2 antag ctr inactive
COc1ccc2cc(CN(CC3CCCO3)C(c3nnnn3C3CCCC3)C(C)C)c(=O)[nH]c2c1 (configuration not stated)	none (no result: NPY Y2 blocker, NPY Y1 blocker, NPY2 pot ag, NPY1 pot ag)
O=c1c2c(-c3ccccc3)csc2nc2c3ccccc3c(NCCN3CCOCC3)nn12	NPY Y1 blocker 32 (no result: NPY Y2 blocker) | NPY-Y1 ant conf 27 | NPY2 antag ctr 40
Cc1c(C(=O)N2CCOCC2)[nH]c2c1C(=O)CC(c1ccccc1Cl)C2 (configuration not stated)	NPY Y1 blocker 24 | NPY-Y1 ant conf inactive | NPY2 antag ctr 18
Cc1cc(C)c(S(=O)(=O)Nc2ccc3c4c(cccc24)CC3)c(C)c1	NPY Y1 blocker 23 | NPY-Y1 ant conf inactive | NPY2 antag ctr 37
Cc1cc(C)c2c(CN3CCN(C/C=C/c4ccccc4)CC3)cc(=O)oc2c1	NPY Y1 blocker 25 | NPY-Y1 ant conf inactive | NPY2 antag ctr 18
c1ccc(-c2nc3cnccn3c2Nc2ccc3c(c2)OCCO3)cc1	NPY Y1 blocker 37 | NPY-Y1 ant conf inactive | NPY2 antag ctr inactive
COC(=O)c1ccc(OCC2c3cc(OC)c(OC)cc3CCN2C(=O)c2ccco2)cc1 (configuration not stated)	NPY Y1 blocker 22 | NPY-Y1 ant conf inactive | NPY2 antag ctr 18
COC(=O)c1cc2c(ccn2-c2ccc(F)cc2)n1Cc1ccc(OC)cc1	NPY Y1 blocker 24 | NPY-Y1 ant conf inactive | NPY2 antag ctr inactive
CNC(=O)c1c(NC(=O)COc2cccc(C)c2C)sc2c1CCCC2	none (no result: NPY Y2 blocker, NPY Y1 blocker, NPY2 pot ag, NPY1 pot ag)
Cc1cc(C)c(N(C(=O)c2ccco2)C(C(=O)NC2CCCC2)c2cccnc2)c(C)c1 (configuration not stated)	none (no result: NPY Y2 blocker, NPY Y1 blocker, NPY2 pot ag, NPY1 pot ag)
CCCn1nc(NS(C)(=O)=O)c2cc3cccc(C)c3nc21	NPY Y1 blocker 27 | NPY-Y1 ant conf inactive | NPY2 antag ctr inactive
O=C(NC1CCCC1)C(c1ccncc1)N(Cc1ccccc1)C(=O)Cc1cccs1 (configuration not stated)	NPY Y1 blocker 21 | NPY-Y1 ant conf inactive | NPY2 antag ctr inactive
CCCCC(=O)Nc1ccccc1N1CCN(c2ccccc2)CC1	NPY Y1 blocker 24 (no result: NPY Y2 blocker) | NPY-Y1 ant conf inactive | NPY2 antag ctr 30
Cn1nc(C(F)(F)F)c(-c2ccc(F)cc2)c1NC(=O)c1ccco1	none (no result: NPY Y2 blocker, NPY Y1 blocker)
COc1ccccc1NC(=O)COc1ccccc1	none
O=C1CCCc2ccccc2N1Cc1ccccc1Cl	none
Cn1c(=O)oc2cc(S(=O)(=O)N3CCCCC3CN3CCCCC3)ccc21 (configuration not stated)	none (no result: NPY Y2 blocker, NPY Y1 blocker, NPY2 pot ag, NPY1 pot ag)
CCCCN1C=C(C(=O)OC)C(c2ccccc2C(F)(F)F)C(C(=O)OC)=C1	none
COc1ccc(C)cc1N(C(=O)c1ccc(F)cc1)c1nc2ccccc2s1	NPY Y1 blocker 22 | NPY-Y1 ant conf inactive | NPY2 antag ctr inactive
CC(C)NC(=O)c1ccccc1NC(=O)C(C)Oc1ccccc1 (configuration not stated)	none (no result: NPY Y2 blocker)
Cc1noc(C)c1COC(=O)/C=C/c1ccccc1Cl	none (no result: NPY Y2 blocker)
O=C(Cn1nc(-c2cccs2)n(-c2ccncc2)c1=O)NCC1CC1	none (no result: NPY Y2 blocker, NPY Y1 blocker, NPY2 pot ag, NPY1 pot ag)
O=C(O)CCCCCCC1C(=O)NC(=O)N1CCC(O)C1CCCCC1 (configuration not stated)	NPY Y1 blocker 24, EP2 mod 106 | NPY-Y1 ant conf 28 | NPY2 antag ctr 21
N#Cc1c(N2CCN(C(=O)c3ccccc3)CC2)nc(-c2ccccc2)c2c1CCCC2	NPY Y1 blocker 27 | NPY-Y1 ant conf inactive | NPY2 antag ctr inactive
Cc1ccc(Nc2nc(-c3c(C)nc4ncccn34)cs2)cc1	NPY Y1 blocker 24 | NPY-Y1 ant conf inactive | NPY2 antag ctr inactive
O=c1[nH]c2ccc(S(=O)(=O)O)cc2[nH]1	none (no result: NPY Y2 blocker, NPY Y1 blocker, NPY2 pot ag, NPY1 pot ag)
COc1ccc(/C(N)=N/OC(=O)CSc2ccc(C)cc2)cc1OC	NPY Y1 blocker 21 | NPY-Y1 ant conf inactive | NPY2 antag ctr inactive
Cc1ccc(COC(=O)c2nn(-c3ccccc3)nc2N)cc1	NPY Y1 blocker 29 (no result: NPY Y2 blocker) | NPY-Y1 ant conf 23 | NPY2 antag ctr inactive
CCC(C)(C(=O)NC1CCCC1)N(Cc1ccco1)C(=O)c1ccc2c(c1)OCO2 (configuration not stated)	NPY Y1 blocker 37 | NPY-Y1 ant conf inactive | NPY2 antag ctr inactive
O=C(CSc1ccc(Cl)cc1)N1CCN(c2ncc(C(F)(F)F)cc2Cl)CC1	NPY Y1 blocker 24 | NPY-Y1 ant conf inactive | NPY2 antag ctr inactive
O=C(Nc1cccc(Cl)c1)c1csc(-c2ccccc2)n1	NPY Y1 blocker 23 (no result: PGE2 EP2 inh) | NPY-Y1 ant conf inactive | NPY2 antag ctr inactive
COc1ccccc1NC(=O)CN1CCN(Cc2ccc3c(c2)OCO3)CC1	none (no result: NPY Y2 blocker, NPY Y1 blocker, NPY2 pot ag, NPY1 pot ag)
Nc1c(C(=O)NCc2ccc(F)cc2)c2nc3ccccc3nc2n1CCCN1CCOCC1	none
CCCNC(=O)CSCc1nc(-c2ccc(SC)cc2)oc1C	none (no result: NPY Y2 blocker)
COc1ccccc1OCC(=O)Nc1cccc(-c2nc3ccccc3o2)c1	NPY Y1 blocker 20 | NPY-Y1 ant conf inactive | NPY2 antag ctr inactive
Cc1ccc(C)c2[nH]c(=O)c(CN(Cc3cccnc3)Cc3nnnn3C3CCCC3)cc12	none (no result: NPY Y2 blocker, NPY Y1 blocker, NPY2 pot ag, NPY1 pot ag)
C=CC[N+]1(CC#Cc2cccc3ccccc23)CCCCC1	none (no result: NPY Y2 blocker, NPY Y1 blocker, NPY2 pot ag, NPY1 pot ag)
CCOC(=O)c1sc(NC(=O)COc2cc(C)ccc2C)c(C#N)c1C	none (no result: NPY Y2 blocker, NPY Y1 blocker, NPY2 pot ag, NPY1 pot ag)
CCOC(=O)c1oc2ccccc2c1NC(=O)CCl	none (no result: NPY Y2 blocker, NPY Y1 blocker)
CCn1c(C(=O)OC)cc2c1ccn2-c1ccc(F)cc1	NPY Y1 blocker 27 | NPY-Y1 ant conf inactive | NPY2 antag ctr inactive
OCC1(Cc2ccccc2Cl)CCN(C/C=C/c2ccccc2)CC1	NPY Y1 blocker 27 (no result: NPY Y2 blocker) | NPY-Y1 ant conf inactive | NPY2 antag ctr inactive
CCOc1ccccc1-c1nc(C(N)=O)c2[nH]c(=O)n(-c3cccc(C)c3)c2n1	NPY Y1 blocker 24 (no result: PGE2 EP2 inh) | NPY-Y1 ant conf inactive | NPY2 antag ctr inactive
